A selection: hits, their analogues and other compounds. The true share with any hit is near 1.8%.
NPY Y2 blocker – NPY-Y2 receptor antagonists, primary screen, cell-based. AID 793, 2007. NPY-Y2 expressing cells, antagonist mode. inhibition, % at 2.7 µM. 0.99% of 140,000 active. Neuropeptide Y receptor type 2 (Homo sapiens), P49146; in the data active means inhibition above about 17%;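 further: 0% = vehicle with agonist challenge and 100% = reference antagonist with challenge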
Target sequence (P49146 whole entry, looked up): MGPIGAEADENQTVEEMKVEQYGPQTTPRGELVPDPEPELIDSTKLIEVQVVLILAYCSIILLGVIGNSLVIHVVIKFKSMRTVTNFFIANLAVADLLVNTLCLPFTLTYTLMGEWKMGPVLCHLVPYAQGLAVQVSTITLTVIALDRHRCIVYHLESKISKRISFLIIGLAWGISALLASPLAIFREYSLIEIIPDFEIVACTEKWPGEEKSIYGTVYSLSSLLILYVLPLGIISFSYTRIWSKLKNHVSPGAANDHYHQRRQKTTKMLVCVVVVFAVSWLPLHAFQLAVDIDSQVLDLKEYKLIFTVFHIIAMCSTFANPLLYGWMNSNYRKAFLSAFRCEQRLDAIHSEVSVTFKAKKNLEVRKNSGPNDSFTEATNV
NPY-Y1 PAM-ag – NPY-Y1 receptor potentiators or agonists, primary screen, cell-based; Neuropeptide Y receptor type 1 (Homo sapiens), P25929; NPY-Y1 expressing cells, potentiator/agonist activation; activation, % at 3.6 µM; 0.37% of 220,000 active; in the data active means activation above about 33%, passing the limit was not always enough;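 further: cells stimulated with NPY at EC10 then isoproterenol at EC100; 0% = low agonist plus stimulus and 100% = saturating agonist plus stimulus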
NPY-Y2 PAM-ag – NPY-Y2 potentiators or agonists, primary screen, cell-based; 0.45% of 220,000 active; Neuropeptide Y receptor type 2 (Homo sapiens), P49146; activation, % at 3.6 µM; cells expressing NPY-Y2, potentiator/agonist read-out; in the data active means activation above about 27%;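 further: cells stimulated with NPY near EC25 plus isoproterenol at EC100; 0% = vehicle plus submaximal agonist and 100% = vehicle plus saturating agonist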
NPY Y1 blocker – NPY-Y1 receptor antagonists, primary screen, cell-based; 1% of 200,000 active; inhibition, % at 3.6 µM; HEK293-CNG Y1 cells, membrane potential fluorescence; NPY at EC95, then isoproterenol; Neuropeptide Y receptor type 1 (Homo sapiens), P25929;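 active means inhibition above the campaign mean inhibition of all tested compounds plus 3 SD, cut at about 20% in these data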;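 further: 0% = DMSO wells given NPY plus isoproterenol and 100% = isoproterenol alone without NPY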
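Assay system: HEK293 cells with Y1 receptor plus CNG channel | Probe or stimulus: NPY (25 nM), isoproterenol (1 µM), Ro 20-1724 (25 µM) | Timing: Compound incubation 1 h at room temperature, readout 45 min post-stimulation | Measured by: Membrane-potential fluorescent dye readout | Benchmarks: High control isoproterenol alone, low control NPY with isoproterenol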
NPY1 antag ctr – NPY-Y1 receptor antagonists, selectivity check, counter-screen for NPY-Y2 antagonist project, cell-based. inhibition, % at 3.6 µM. cell-based NPY-Y1 antagonism counterscreen. AID 1256, 2008. 19% of 710 active. shares compounds with NPY Y2 blocker; in the data active means inhibition above about 20%;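 further: cells challenged with NPY then isoproterenol with cAMP sensed through a CNG channel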
NPY-Y2 ant conf – NPY-Y2 receptor antagonists, retest of hits, confirmation, HEK293-CNG cells, membrane potential fluorescence, triplicate. shares compounds with NPY Y2 blocker. HEK293 NPY-Y2 CNG channel. inhibition, % at 2.8 µM. 32% of 710 active. AID 1257, 2008;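 active means mean inhibition of triplicate wells above the hit cutoff set in the primary screen, cut at about 17% in these data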;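 further: 0% = DMSO with NPY challenge and 100% = BIIE0246 high control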
Active calls of the source: *; / = no result shown.

SMILES	NPY Y2 blocker	NPY-Y1 PAM-ag	NPY-Y2 PAM-ag	NPY Y1 blocker	NPY1 antag ctr	NPY-Y2 ant conf
Cc1ccc(CS(=O)(=O)c2ccc(C(=O)N3CCCCC3)cc2[N+](=O)[O-])cc1	/	-8	2	1	/	/
COc1ccc(-c2nnc3n2N=C(c2cccc(Br)c2)CS3)cc1OC	19*	2	-1	2	4	9
COc1ccc(Sc2nnc(-c3ccccc3)cc2C#N)cc1	0	21	18	1	/	/
O=C(C(Sc1ccccc1)c1ccccc1)N1CCN(c2ccccc2)CC1 (stereo unspecified)	19*	-3	0	12	16	9
C=CC(C)Sc1nc2c(c(=O)n(C)c(=O)n2C)n1Cc1ccccc1Cl (stereo unspecified)	18*	-5	14	5	-2	10
CCOC(=O)c1ccc(N2C(=O)c3n[nH]c(C)c3C2c2cccnc2)cc1 (stereo unspecified)	3	4	15	-6	/	/
Cc1cccc(OCCCSc2nc3ccc(C)cc3[nH]2)c1	17*	-35	-31	16	12	17
Nc1nc(CCl)nc(Nc2ccccc2)n1	/	12	-8	-3	/	/
CCOC(=O)CC1COCCN1Cc1cn(C)nc1-c1ccccc1F (stereo unspecified)	/	18	6	0	/	/
Cc1nn(-c2ccccc2)c(Cl)c1C(=O)NCCCCNC(=O)c1c(C)nn(-c2ccccc2)c1Cl	-2	-4	1	6	/	/
C/C(=N/NS(C)(=O)=O)c1ccc2ccccc2c1	17*	-10	-3	1	8	5
O=c1c2ccccc2nc(-c2ccco2)n1Cc1ccccc1	4	-2	6	2	/	/
Cc1ccc(CSc2ncnc3onc(C)c23)cc1	/	-23	-25	/	/	/
COc1ccc2[nH]c(=O)c(CN(Cc3cccs3)C(=S)Nc3ccccc3)cc2c1	6	25	5	3	/	/
Cc1ccc(OCc2nc(C#N)c(NCc3ccc4c(c3)OCO4)o2)cc1	22*	-66	-21	11	11	9
CCOc1nc(-c2ccccc2O)nc2ccccc12	6	-28	-1	2	/	/
COc1ccc(C2CC(c3cccs3)=NN2S(C)(=O)=O)cc1OC (stereo unspecified)	/	9	-3	5	/	/
Cc1ncc(N=Nc2ccccc2Cl)c(-c2ccccc2)n1	1	-26	14	7	/	/
CCOC(=O)/C(N=Nc1ccc(Cl)cc1)=C(/O)c1ccc([N+](=O)[O-])cc1	17*	5	-7	0	-1	-1
Cc1cc(C)n(-c2nnc(C)n2/N=C/c2ccccc2OCc2ccccc2Cl)n1	18*	-4	-3	11	20*	11
Cc1ccc(S(=O)(=O)CCN2CCN(c3ccccn3)CC2)cc1	/	15	-17	/	/	/
O=[N+]([O-])c1ccc(Cl)c(S(=O)(=O)NCC2CCCO2)c1 (stereo unspecified)	3	7	5	2	/	/
Oc1cccc(-c2nc3ccc4ccccc4c3c3c2CCC3)c1	30*	-30	-36	16	10	32*
COCCCn1c(SCC(=O)N2CC(=O)Nc3ccccc32)nnc1-c1ccoc1C	-2	-2	9	5	/	/
Cc1c(CCO)sc[n+]1CC(=O)OCCC12CC3CC(CC(C3)C1)C2	2	6	14	0	/	/
SMILES	NPY Y2 blocker	NPY-Y1 PAM-ag	NPY-Y2 PAM-ag	NPY Y1 blocker	NPY1 antag ctr	NPY-Y2 ant conf
Fc1ccccc1CNCCC(Cc1ccccc1)c1ccc2c(c1)OCO2 (stereo unspecified)	6	-7	3	10	/	/
CC(=O)c1cc(CC=C(C)C)c(O)c(CC=C(C)C)c1O	25*	-13	-6	9	9	15
CCC1=Nc2ccc(Br)cc2C(c2ccccc2)N1CC(=O)OC (stereo unspecified)	23*	6	-16	14	13	23*
COCC(C)n1c(C)cc(C(=O)CSc2ncccn2)c1C (stereo unspecified)	/	14	14	0	/	/
CCC(c1nnnn1C1CCCCC1)N1CCN(C2CCCC2)CC1 (stereo unspecified)	27*	-22	2	9	11	12
COc1ccc(C(=O)N/C(=C/c2cccs2)C(=O)NCCCn2ccnc2)cc1OC	22*	-3	-1	-2	-2	4
O=C(NCc1ccco1)NC1CCCCC1	4	-6	-1	6	/	/
CCOc1cc(OCC)cc(C(=O)Nc2cccc(C(C)=O)c2)c1	7	-17	-11	2	/	/
Cn1ccnc1SCC(=O)Nc1cccc(O)c1	18*	-7	13	7	-3	-2
COc1ccc(OCc2nc(N)nc(Nc3ccccc3OC)n2)cc1	2	-11	-15	9	/	/
Cc1ccc(N=C(NO)c2nonc2N)c(C)c1	3	-16	4	0	/	/
CC1=CC(C)(C)N(S(=O)(=O)c2ccc(C)cc2)c2ccc(C)cc21	21*	7	-2	8	24*	20*
Cc1cc([N+](=O)[O-])cc(C)c1OCC(=O)N/N=C/c1ccc(OC(=O)c2ccccc2)cc1	20*	-4	4	-2	3	17
CCCC(c1nnnn1C(C)(C)CC)N1CCN(C2CCCC2)CC1 (stereo unspecified)	25*	-21	-23	19	15	8
CC(C)c1ccc(/C=C/C(=O)N2CCc3ccccc3C2)cc1	18*	-8	-8	3	29*	25*
c1ccc(-c2oc3ncnc(NCCCN4CCOCC4)c3c2-c2ccccc2)cc1	18*	8	-8	11	17	17
O=C(O)c1cc(Cl)c2ccccc2c1O	20*	-31	-23	8	21*	11
Cc1ccc(N2C(=O)c3ccccc3C2C(=O)c2cc(C)ccc2O)cc1 (stereo unspecified)	27*	9	18	-2	35*	38*
COc1ccc(C(C)=O)c2c(O)cccc12	2	1	15	4	/	/
CCCCCN(C(=O)NC(=O)NC(C)CC)S(C)(=O)=O (stereo unspecified)	1	1	-6	2	/	/
CCc1n[nH]c(=S)n1/N=C/c1cc(Br)c(OC)cc1OC	21*	-16	2	2	6	18*
O=C(NC1CCCCC1)c1cnn2c(C(F)(F)F)cc(-c3ccco3)nc12	19*	-25	5	13	10	3
COc1ccccc1NC(=O)c1ccc(-c2ccc(Br)cc2)o1	21*	-86	-43	19	21*	43*

Bioassay records as filed in PubChem.
